Structures are written as SMILES.

Common to all, as to type: functional, cell-based
Experiment [1] deals with DU-145. Briefly: Cytotoxicity against human DU145 cells after 48 hrs by SRB assay. The gist of the method: (§1)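 Cells grown in RPMI 1640 with 10% FBS and penicillin/streptomycin at 37 °C and 5% CO₂, trypsinized, then seeded at 5 × 10³/well. After 18 h drug-free attachment, samples in DMSO/EtOH/PBS (0.5:0.5:99) were added for 48 h continuous exposure. Cells were fixed with cold TCA (1 h, 4 °C) and stained with SRB (10 min). Tris-solubilized stain read at 490 nm. Triplicate wells, mean ± SD; GI₅₀ derived.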

The test system of experiment [2] is HT-29. The experiment is described as follows: Cytotoxicity against human HT29 cells after 48 hrs by SRB assay. Particulars: for CC50 / GI50 / TGI: Homo sapiens, HT-29, 48 h; for CC50: read-out: LC50 (the source's name). The gist of the method:
as §1

Experiment [3] concerns SK-MEL-28. The experiment is described as follows: Cytotoxicity against human SK-MEL-28 cells after 48 hrs by SRB assay. The method, boiled down: as §1
On the technique in general: Sulforhodamine B stains cellular protein and so reports cell mass.

Experiment [4] deals with A549. Briefly: Cytotoxicity against human A549 cells after 48 hrs by SRB assay. Particulars: for LC50 / TGI / GI50: Homo sapiens, A549, 48 h; for GI50: read-out: GI50. The method, boiled down:
as §1

For the molecule `C/C=C1\NC(=O)[C@H](Cc2ccccc2)NC(=O)[C@@H](C(C)C)NC(=O)[C@@H]([C@H](C)CC)NC(=O)[C@H](NC(=O)[C@H](NC(=O)[C@H](CCCN)NC(=O)[C@H]2CCCN2C(=O)[C@H](NC(=O)[C@@H](NC(=O)[C@@H](NC(=O)[C@H](NC(=O)CCCO)C(C)C)[C@@H](C)O)C(C)C)C(C)C)[C@H](C)CC)[C@H](C)OC(=O)[C@H](C(C)C)NC1=O`, the Activity in experiment [1], in experiment [2], in experiment [3] and in experiment [4] was 6.89 ×10⁻⁶ M throughout.

For the molecule `C/C=C1\NC(=O)[C@H](Cc2ccccc2)NC(=O)[C@@H](C(C)C)NC(=O)[C@@H]([C@H](C)CC)NC(=O)[C@H](NC(=O)[C@H](NC(=O)[C@H](NC(=O)CCCC(C)C)C(C)C)[C@H](C)CC)[C@H](C)OC(=O)[C@H](C(C)C)NC1=O`, the CC50 in experiment [2] was 40 µM. The molecule also showed an LC50 in experiment [4] of 14.8 µM.

Regarding `C/C=C1\NC(=O)[C@H](Cc2ccccc2)NC(=O)[C@@H](C(C)C)NC(=O)[C@@H]([C@H](C)CC)NC(=O)[C@H](NC(=O)[C@H](NC(=O)[C@H](CCCN)NC(=O)[C@H]2CCCN2C(=O)[C@H](NC(=O)[C@@H](NC(=O)[C@@H](NC(=O)[C@H](NC(=O)CCC(C)C)C(C)C)[C@@H](C)O)C(C)C)C(C)C)[C@H](C)CC)[C@H](C)OC(=O)[C@H](C(C)C)NC1=O`, the Activity in experiment [1] was 3.42 ×10⁻⁷ M; in experiment [2], 3.42 ×10⁻⁷ M; in experiment [3], 3.42 ×10⁻⁶ M; in experiment [4] it was 3.42 ×10⁻⁷ M.

Turning to `C/C=C1\NC(=O)[C@H](Cc2ccccc2)NC(=O)[C@@H](C(C)C)NC(=O)[C@@H]([C@H](C)CC)NC(=O)[C@H](NC(=O)[C@H](NC(=O)[C@H](CCCN)NC(=O)[C@H]2CCCN2C(=O)[C@H](NC(=O)[C@@H](NC(=O)[C@@H](NC(=O)[C@H](NC(=O)CC(C)(C)C)C(C)C)[C@@H](C)O)C(C)C)C(C)C)[C@H](C)CC)[C@H](C)OC(=O)[C@H](C(C)C)NC1=O`, the Activity was 3.42 ×10⁻⁷ M in experiment [1], 3.42 ×10⁻⁷ M in experiment [2], 3.42 ×10⁻⁶ M in experiment [3] and 1.71 ×10⁻⁶ M in experiment [4].

Consider `C/C=C1\NC(=O)[C@H](Cc2ccccc2)NC(=O)[C@@H](C(C)C)NC(=O)[C@@H]([C@H](C)CC)NC(=O)[C@H](NC(=O)[C@H](NC(=O)[C@H](CCCN)NC(=O)[C@H]2CCCN2C(=O)[C@H](NC(=O)[C@@H](NC(=O)[C@@H](NC(=O)[C@H](NC(=O)CCCOC(C)=O)C(C)C)[C@@H](C)O)C(C)C)C(C)C)[C@H](C)CC)[C@H](C)OC(=O)[C@H](C(C)C)NC1=O`, for which the Activity in experiment [1], in experiment [2], in experiment [3] and in experiment [4] was 6.7 ×10⁻⁶ M throughout.

With `C/C=C1\NC(=O)[C@H](Cc2ccccc2)NC(=O)[C@@H](C(C)C)NC(=O)[C@@H]([C@H](C)CC)NC(=O)[C@H](NC(=O)[C@H](NC(=O)[C@H](CCCN)NC(=O)[C@H]2CCCN2C(=O)[C@H](NC(=O)[C@@H](NC(=O)[C@@H](NC(=O)[C@H](NC(=O)CCC)C(C)C)[C@@H](C)O)C(C)C)C(C)C)[C@H](C)CC)[C@H](C)OC(=O)[C@H](C(C)C)NC1=O`, the Activity is recorded as 1.74 ×10⁻⁶ M in experiment [1], 1.74 ×10⁻⁶ M in experiment [2], 3.48 ×10⁻⁶ M in experiment [3] and 3.48 ×10⁻⁶ M in experiment [4].

With `C/C=C1\NC(=O)[C@H](Cc2ccccc2)NC(=O)[C@@H](C(C)C)NC(=O)[C@@H]([C@H](C)CC)NC(=O)[C@H](NC(=O)[C@H](NC(=O)[C@H](CCCN)NC(=O)[C@H]2CCCN2C(=O)[C@H](NC(=O)[C@@H](NC(=O)[C@@H](NC(=O)[C@H](NC(=O)c2ccc3c(c2)OCO3)C(C)C)[C@@H](C)O)C(C)C)C(C)C)[C@H](C)CC)[C@H](C)OC(=O)[C@H](C(C)C)NC1=O`, in experiment [2], the GI50 worked out at 0.413 µM, net growth stopped (TGI) at 0.514 µM and the CC50 is 0.409 µM. For the same molecule, in experiment [4], the LC50 worked out at 1.33 µM, the total growth inhibition concentration (TGI) turned out to be 1.04 µM and the 50% growth inhibitory concentration (GI50) came out at 0.64 µM.

Turning to `C/C=C1\NC(=O)[C@H](Cc2ccccc2)NC(=O)[C@@H](C(C)C)NC(=O)[C@@H]([C@H](C)CC)NC(=O)[C@H](NC(=O)[C@H](NC(=O)[C@H](CCCN)NC(=O)[C@H]2CCCN2C(=O)[C@H](NC(=O)[C@@H](NC(=O)[C@@H](NC(=O)[C@H](NC(=O)/C=C/C=C/C)C(C)C)[C@@H](C)O)C(C)C)C(C)C)[C@H](C)CC)[C@H](C)OC(=O)[C@H](C(C)C)NC1=O`, the Activity worked out at 6.85 ×10⁻⁶ M in experiment [1], 6.85 ×10⁻⁷ M in experiment [2], 6.85 ×10⁻⁶ M in experiment [3] and 3.43 ×10⁻⁶ M in experiment [4].

In the case of `C/C=C1\NC(=O)[C@H](Cc2ccccc2)NC(=O)[C@@H](C(C)C)NC(=O)[C@@H]([C@H](C)CC)NC(=O)[C@H](NC(=O)[C@H](NC(=O)[C@H](NC(=O)[C@@H](NC(=O)[C@@H](NC(=O)[C@H](NC(=O)CCCC(C)C)C(C)C)[C@@H](C)O)C(C)C)C(C)C)[C@H](C)CC)[C@H](C)OC(=O)[C@H](C(C)C)NC1=O`, in experiment [2], the GI50 was found to be 9.89 µM, total growth inhibition (TGI) required 61.6 µM and the CC50 was 30.6 µM. Further, in experiment [4], the LC50 was 11.3 µM, the total growth inhibition concentration (TGI) was determined as 20.8 µM and the GI50 worked out at 23 µM.

Turning to `C/C=C1\NC(=O)[C@H](Cc2ccccc2)NC(=O)[C@@H](C(C)C)NC(=O)[C@@H]([C@H](C)CC)NC(=O)[C@H](NC(=O)[C@H](NC(=O)[C@H](CCCN)NC(=O)[C@H]2CCCN2C(=O)[C@H](NC(=O)[C@@H](NC(=O)[C@@H](NC(=O)[C@H](NC(=O)[C@H](NC(=O)C(C)C)[C@H](C)CC)C(C)C)[C@@H](C)O)C(C)C)C(C)C)[C@H](C)CC)[C@H](C)OC(=O)[C@H](C(C)C)NC1=O`, the Activity in experiment [1], in experiment [2], in experiment [3] and in experiment [4] was 6.46 ×10⁻⁶ M in each case.

Take `C/C=C1\NC(=O)[C@H](Cc2ccccc2)NC(=O)[C@@H](C(C)C)NC(=O)[C@@H]([C@H](C)CC)NC(=O)[C@H](NC(=O)[C@H](NC(=O)[C@H](CCCN)NC(=O)[C@H]2CCCN2C(=O)[C@H](NC(=O)[C@@H](NC(=O)[C@@H](NC(=O)[C@H](NC(=O)CCCOC(=O)CCOC(C)=O)C(C)C)[C@@H](C)O)C(C)C)C(C)C)[C@H](C)CC)[C@H](C)OC(=O)[C@H](C(C)C)NC1=O`: the Activity in experiment [1], in experiment [2], in experiment [3] and in experiment [4] was 6.33 ×10⁻⁷ M throughout.

In the case of `C/C=C1\NC(=O)[C@H](Cc2ccccc2)NC(=O)[C@@H](C(C)C)NC(=O)[C@@H]([C@H](C)CC)NC(=O)[C@H](NC(=O)[C@H](NC(=O)[C@H](CCCN)NC(=O)[C@H]2CCCN2C(=O)[C@H](NC(=O)[C@@H](NC(=O)[C@@H](NC(=O)[C@H](NC(=O)C(F)(F)F)C(C)C)[C@@H](C)O)C(C)C)C(C)C)[C@H](C)CC)[C@H](C)OC(=O)[C@H](C(C)C)NC1=O`, the Activity came to 3.42 ×10⁻⁶ M in experiment [1], 3.42 ×10⁻⁶ M in experiment [2], 6.84 ×10⁻⁶ M in experiment [3] and 6.84 ×10⁻⁶ M in experiment [4].

One may read the LC50 as the concentration lethal to half of the exposed cells or organisms. A high value points to lower toxicity. Broadly, the GI50 is the concentration giving 50% growth inhibition. Usually TGI stands for the concentration at which net growth stops. The low end stands for more potent growth arrest, the high end for less potent growth arrest.

For the origin of these results see ChEMBL document CHEMBL1156597, “Structure-activity relationship of kahalalide F synthetic analogues” (J Med Chem, 2008).
